Results from ChEMBL document CHEMBL1137670, “First occurrence of an IMP metallo-beta-lactamase in Aeromonas caviae: IMP-19 in an isolate from France” (2007).

What was measured:
[1] = substrate: CC(=O)OCC1=C(C(=O)O)N2C(=O)[C@@H](NC(=O)Cc3cccs3)[C@H]2SC1; experiment: (§1) Activity of Aeromonas caviae A324R metallo-beta-lactamase IMP-19 expressed in Escherichia coli DH5alpha by computerized microacidimetric method
Method in brief: (§2)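 IMP-19 purified from sonicated recombinant E. coli DH5alpha(pIP19). Purification: SP Sepharose in 50 mM MES-NaOH pH 6.0 with 0–500 mM NaCl gradient, then 5 mM ZnCl2 and Superose 12 in 20 mM MES-NaOH–100 mM NaCl pH 6.0; purity >97% by SDS-PAGE. Km and kcat measured three times by computerized microacidimetry; variation coefficients at most 10%.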

[2] = substrate: C[C@H]1[C@H](NC(=O)/C(=N\OC(C)(C)C(=O)O)c2csc(N)n2)C(=O)N1S(=O)(=O)O; experiment: as §1; method in brief: as §2
[3] = substrate: C[C@@H](O)[C@H]1C(=O)N2C(C(=O)O)=C(S[C@@H]3CN[C@H](C(=O)N(C)C)C3)[C@H](C)[C@H]12; experiment: as §1; method in brief: as §2
[4] = substrate: CO[C@@]1(NC(=O)Cc2cccs2)C(=O)N2C(C(=O)O)=C(COC(N)=O)CS[C@@H]21; experiment: as §1; method in brief: as §2
[5] = substrate: C[C@@H](O)[C@H]1C(=O)N2C(C(=O)O)=C(SCCNC=N)C[C@H]12; experiment: as §1; method in brief: as §2
[6] = substrate: CCN1CCN(C(=O)N[C@@H](C(=O)N[C@@H]2C(=O)N3[C@@H]2SC(C)(C)[C@@H]3C(=O)O)c2ccccc2)C(=O)C1=O; experiment: as §1; method in brief: as §2
[7] = substrate: CC1(C)S[C@@H]2[C@H](NC(=O)[C@H](N)c3ccc(O)cc3)C(=O)N2[C@H]1C(=O)O; experiment: as §1; method in brief: as §2
[8] = substrate: CC1(C)S[C@@H]2[C@H](NC(=O)Cc3ccccc3)C(=O)N2[C@H]1C(=O)O; experiment: as §1; method in brief: as §2
[9] = substrate: CO/N=C(\C(=O)N[C@@H]1C(=O)N2C(C(=O)[O-])=C(C[n+]3cccc4c3CCC4)CS[C@H]12)c1csc(N)n1; experiment: as §1; method in brief: as §2
[10] = substrate: CO/N=C(\C(=O)N[C@@H]1C(=O)N2C(C(=O)O)=C(COC(C)=O)CS[C@H]12)c1csc(N)n1; experiment: as §1; method in brief: as §2
[11] = substrate: CC(C)(O/N=C(\C(=O)N[C@@H]1C(=O)N2C(C(=O)[O-])=C(C[n+]3ccccc3)CS[C@H]12)c1csc(N)n1)C(=O)O; experiment: as §1; method in brief: as §2
[12] = substrate: CC1(C)S[C@@H]2[C@H](NC(=O)[C@H](C(=O)O)c3ccsc3)C(=O)N2[C@H]1C(=O)O; experiment: as §1; method in brief: as §2
[13] = substrate: CO/N=C(\C(=O)N[C@@H]1C(=O)N2C(C(=O)O)=C(COC(N)=O)CS[C@H]12)c1ccco1; experiment: as §1; method in brief: as §2
[14] = substrate: CC(=O)OCC1=C(C(=O)O)N2C(=O)[C@@H](NC(=O)Cc3cccs3)[C@H]2SC1; experiment: (§3) Ratio of Kcat to Km of Aeromonas caviae A324R metallo-beta-lactamase IMP-19 expressed in Escherichia coli DH5alpha by computerized microacidimetric method; method in brief: as §2
[15] = substrate: C[C@@H](O)[C@H]1C(=O)N2C(C(=O)O)=C(S[C@@H]3CN[C@H](C(=O)N(C)C)C3)[C@H](C)[C@H]12; experiment: as §3; method in brief: as §2
[16] = substrate: CO[C@@]1(NC(=O)Cc2cccs2)C(=O)N2C(C(=O)O)=C(COC(N)=O)CS[C@@H]21; experiment: as §3; method in brief: as §2
[17] = substrate: C[C@@H](O)[C@H]1C(=O)N2C(C(=O)O)=C(SCCNC=N)C[C@H]12; experiment: as §3; method in brief: as §2
[18] = substrate: CCN1CCN(C(=O)N[C@@H](C(=O)N[C@@H]2C(=O)N3[C@@H]2SC(C)(C)[C@@H]3C(=O)O)c2ccccc2)C(=O)C1=O; experiment: as §3; method in brief: as §2
[19] = substrate: CC1(C)S[C@@H]2[C@H](NC(=O)[C@H](N)c3ccc(O)cc3)C(=O)N2[C@H]1C(=O)O; experiment: as §3; method in brief: as §2
[20] = substrate: CC1(C)S[C@@H]2[C@H](NC(=O)Cc3ccccc3)C(=O)N2[C@H]1C(=O)O; experiment: as §3; method in brief: as §2
[21] = substrate: CO/N=C(\C(=O)N[C@@H]1C(=O)N2C(C(=O)[O-])=C(C[n+]3cccc4c3CCC4)CS[C@H]12)c1csc(N)n1; experiment: as §3; method in brief: as §2
[22] = substrate: CO/N=C(\C(=O)N[C@@H]1C(=O)N2C(C(=O)O)=C(COC(C)=O)CS[C@H]12)c1csc(N)n1; experiment: as §3; method in brief: as §2
[23] = substrate: CC(C)(O/N=C(\C(=O)N[C@@H]1C(=O)N2C(C(=O)[O-])=C(C[n+]3ccccc3)CS[C@H]12)c1csc(N)n1)C(=O)O; experiment: as §3; method in brief: as §2
[24] = substrate: CC1(C)S[C@@H]2[C@H](NC(=O)[C@H](C(=O)O)c3ccsc3)C(=O)N2[C@H]1C(=O)O; experiment: as §3; method in brief: as §2
[25] = substrate: CO/N=C(\C(=O)N[C@@H]1C(=O)N2C(C(=O)O)=C(COC(N)=O)CS[C@H]12)c1ccco1; experiment: as §3; method in brief: as §2

B1: IMP-19 (Aeromonas caviae), A8QUY6 (protein)
chain: MKKLFVLCVCFLCSITAAGAALPDLKIEKLEEGVYVHTSFEEVNGWGVVSKHGLVVLVNTDAYLIDTPFTATDTEKLVNWFVERGYKIKGTISSHFHSDSTGGIEWLNSQSIPTYASELTNELLKKDGKVQAKNSFSGVSYWLVKNKIEVFYPGPGHTQDNVVVWLPEKKILFGGCFVKPDGLGNLGDANLEAWPKSAKILMSKYVKAKLVVSSHSEIGDASLLKRTWEQAVKGLNESKKPSQPSN
Which results are given for B1?
Km [1]: 76 µM; kcat [1]: 11 s⁻¹; kcat [2]: < 0.1 s⁻¹; Km [3]: 7 µM; kcat [3]: 1 s⁻¹; Km [4]: 33 µM; kcat [4]: 9.7 s⁻¹; Km [5]: 100 µM; kcat [5]: 26.5 s⁻¹; Km [6]: 148 µM; kcat [6]: 41.2 s⁻¹; Km [7]: 207 µM; kcat [7]: 456 s⁻¹; Km [8]: 206 µM; kcat [8]: 1010 s⁻¹; Km [9]: 48 µM; kcat [9]: 14.3 s⁻¹; Km [10]: 61 µM; kcat [10]: 20.1 s⁻¹; Km [11]: 20 µM; kcat [11]: 6.4 s⁻¹; Km [12]: 140 µM; kcat [12]: 683 s⁻¹; Km [13]: 95 µM; kcat [13]: 16.4 s⁻¹; kcat/Km [14]: 0.14; kcat/Km [15]: 0.14; kcat/Km [16]: 0.29; kcat/Km [17]: 0.26; kcat/Km [18]: 0.28; kcat/Km [19]: 2.2; kcat/Km [20]: 4.91; kcat/Km [21]: 0.3; kcat/Km [22]: 0.33; kcat/Km [23]: 0.32; kcat/Km [24]: 4.88; kcat/Km [25]: 0.17
